ChEMBL document CHEMBL1143943, “Synthesis of naphtho[2,3-a]phenoxazinium chlorides: structure-activity relationships of these heterocycles and benzo[a]phenoxazinium chlorides as new antimicrobials” (2008)
In brackets after ≈: the same amount, converted by molar mass. Structures can show the parent of a compound that is named as a salt.

System: Saccharomyces cerevisiae
Test: Antifungal activity against Saccharomyces cerevisiae W303-1B at 0.5*10^4 initial cell density after 48 hrs by broth microdilution assay
Type: functional
Method in brief: (§1)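 Same yeast microdilution protocol (W303-1B, RPMI 1640/0.165 M MOPS pH 7.0 with required amino acids, 30 °C, DMSO stocks diluted into medium), but initial inoculum raised in 10-fold steps within 0.5 · 10³–0.5 · 10⁶ cells/mL. MIC taken visually after 48 h as lowest concentration with no detectable growth; triplicates, two independent experiments.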

| SMILES | MIC [µM] |
| --- | --- |
| CC/N=c1/cc2oc3cc(NCCCC(=O)OCC)c4ccccc4c3nc-2cc1C | 7.5 (≈ 3.13 µg/mL) |
| CC/N=c1/cc2oc3cc(NCCCCl)c4ccccc4c3nc-2cc1C | 7.5 (≈ 2.85 µg/mL) |

System: Saccharomyces cerevisiae
Test: Antifungal activity against Saccharomyces cerevisiae W303-1B at 0.5*10^5 initial cell density after 48 hrs by broth microdilution assay
Type: functional
Method in brief: as §1

| SMILES | MIC [µM] |
| --- | --- |
| CC/N=c1/cc2oc3cc(NCCCC(=O)OCC)c4ccccc4c3nc-2cc1C | 7.5 (≈ 3.13 µg/mL) |
| CC/N=c1/cc2oc3cc(NCCCCl)c4ccccc4c3nc-2cc1C | 7.5 (≈ 2.85 µg/mL) |

System: Saccharomyces cerevisiae
Test: Antifungal activity against Saccharomyces cerevisiae W303-1B after 48 hrs by broth microdilution assay
Type: functional
Method in brief: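 NCCLS M27-A broth microdilution; S. cerevisiae W303-1B ([…], ade2, his3, leu2, trp1, ura3) at 0.5 · 10³ cells/mL initial density in RPMI 1640 with 0.165 M MOPS, pH 7.0, plus required amino acids; 30 °C. DMSO stocks diluted into medium. MIC read visually at 48 h as lowest concentration giving no detectable growth; triplicates, two independent experiments.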

| SMILES | MIC [µM] |
| --- | --- |
| C[N+](C)=c1ccc2nc3c(cc(NCCCO)c4ccccc43)oc-2c1 | 120 |
| CC/N=c1/cc2oc3cc(NCCCO)c4ccccc4c3nc-2cc1C | 60 (≈ 21.7 µg/mL) |
| CC[N+](CC)=c1ccc2nc3c(cc(NCCCO)c4ccccc43)oc-2c1 | 120 |
| CC/N=c1/cc2oc3cc(NCCCC(=O)O)c4ccccc4c3nc-2cc1C | 120 (≈ 46.7 µg/mL) |
| COC(=O)CCNc1cc2oc3cc(=[N+](C)C)ccc-3nc2c2ccccc12 | > 120 |
| CCCCCC/N=c1\ccc2nc3c(cc(Nc4ccccc4)c4ccccc43)oc-2c1 | > 120 |
| CC[N+](CC)=c1ccc2nc3c(cc(NCCC(=O)O)c4ccccc43)oc-2c1 | 120 |
| CC/N=c1/cc2oc3cc(NCCC(=O)NCC(=O)OC)c4ccccc4c3nc-2cc1C | 120 (≈ 53.6 µg/mL) |
| CC/N=c1/cc2oc3cc(NCCCN)c4cc5ccccc5cc4c3nc-2cc1C | 60 (≈ 24.6 µg/mL) |
| C[N+](C)=c1ccc2nc3c(cc(NCCC(=O)O)c4ccccc43)oc-2c1 | > 120 |
| C[N+](C)=c1ccc2nc3c(cc(N)c4ccccc43)oc-2c1 | > 120 |
| CC/N=c1/cc2oc3cc(NCCN)c4ccccc4c3nc-2cc1C | 120 (≈ 41.6 µg/mL) |
| CC/N=c1/cc2oc3cc(NCCCC(=O)NC(C(=O)OC)C(C)C)c4ccccc4c3nc-2cc1C (stereo unspecified) | 60 (≈ 30.2 µg/mL) |
| CC/N=c1/cc2oc3cc(Nc4ccccc4)c4ccccc4c3nc-2cc1C | > 120 |
| CC/N=c1/cc2oc3cc(NCCCN)c4ccccc4c3nc-2cc1C | 30 (≈ 10.8 µg/mL) |
| CC/N=c1/cc2oc3cc(NCCCOC(=O)C(NC(=O)OC(C)(C)C)C(C)C)c4ccccc4c3nc-2cc1C (stereo unspecified) | > 120 |
| CC/N=c1/cc2oc3cc(NCCC(=O)NC(CCC(=O)OC)C(=O)OC)c4ccccc4c3nc-2cc1C (stereo unspecified) | 120 (≈ 63.9 µg/mL) |
| CC/N=c1/cc2oc3cc(NC(=O)C(NC(=O)OC(C)(C)C)C(C)C)c4ccccc4c3nc-2cc1C (stereo unspecified) | 60 (≈ 30.2 µg/mL) |
| C[N+](C)=c1ccc2nc3c(cc(Nc4ccccc4)c4ccccc43)oc-2c1 | > 120 |
| CC/N=c1/cc2oc3cc(NCCC(=O)NCCCCC(NC(C)=O)C(=O)OC)c4ccccc4c3nc-2cc1C (stereo unspecified) | 120 (≈ 67.2 µg/mL) |
| CC[N+](CC)=c1ccc2nc3c(cc(N)c4ccccc43)oc-2c1 [NILE BLUE HYDROCHLORIDE] | 60 |

The remaining lines, values ahead:

| MIC [µM] | SMILES |
| --- | --- |
| 30 (≈ 13.8 µg/mL) | CC/N=c1/cc2oc3cc(NCCC(=O)NC(C)C(=O)OC)c4ccccc4c3nc-2cc1C (stereo unspecified) |
| 15 (≈ 6.45 µg/mL) | CC/N=c1/cc2oc3cc(NCCCCl)c4cc5ccccc5cc4c3nc-2cc1C |
| 30 (≈ 14.7 µg/mL) | CC/N=c1/cc2oc3cc(NCCC(=O)NC(C(=O)OC)C(C)C)c4ccccc4c3nc-2cc1C (stereo unspecified) |
| 7.5 (≈ 3.13 µg/mL) | CC/N=c1/cc2oc3cc(NCCCC(=O)OCC)c4ccccc4c3nc-2cc1C |
| 15 | CC[N+](CC)=c1ccc2nc3c(cc(NCCC(=O)OC)c4ccccc43)oc-2c1 |
| 15 (≈ 5.84 µg/mL) | CC/N=c1/cc2oc3cc(NCCC(=O)OC)c4ccccc4c3nc-2cc1C |
| 15 (≈ 6.05 µg/mL) | CC/N=c1/cc2oc3cc(NCCC(=O)OCC)c4ccccc4c3nc-2cc1C |
| 3.75 (≈ 1.42 µg/mL) | CC/N=c1/cc2oc3cc(NCCCCl)c4ccccc4c3nc-2cc1C |
| 15 | CCOC(=O)CCNc1cc2oc3cc(=[N+](C)C)ccc-3nc2c2ccccc12 |
| 15 (≈ 4.55 µg/mL) | CC/N=c1/cc2oc3cc(N)c4ccccc4c3nc-2cc1C |
| 15 (≈ 8.05 µg/mL) | CC/N=c1/cc2oc3cc(NCCC(=O)NC(Cc4ccccc4)C(=O)OC)c4ccccc4c3nc-2cc1C (stereo unspecified) |
| 30 (≈ 10.6 µg/mL) | CC/N=c1/cc2oc3cc(N)c4cc5ccccc5cc4c3nc-2cc1C |
| 15 (≈ 8.19 µg/mL) | CC/N=c1/cc2oc3cc(NCCNC(=O)C(NC(=O)OC(C)(C)C)C(C)C)c4ccccc4c3nc-2cc1C (stereo unspecified) |
| 15 (≈ 8.2 µg/mL) | CC/N=c1/cc2oc3cc(NCCOC(=O)C(NC(=O)OC(C)(C)C)C(C)C)c4ccccc4c3nc-2cc1C (stereo unspecified) |
| 15 (≈ 6.17 µg/mL) | CC/N=c1/cc2oc3cc(NCCCO)c4cc5ccccc5cc4c3nc-2cc1C |
| 15 (≈ 7.01 µg/mL) | CC/N=c1/cc2oc3cc(NCCCC(=O)OCC)c4cc5ccccc5cc4c3nc-2cc1C |
| 30 (≈ 10.4 µg/mL) | CC/N=c1/cc2oc3cc(NCCO)c4ccccc4c3nc-2cc1C |
| 15 (≈ 5.63 µg/mL) | CC/N=c1/cc2oc3cc(NCCC(=O)O)c4ccccc4c3nc-2cc1C |
| 15 (≈ 5.93 µg/mL) | CCCNc1cc2oc3c/c(=N/CC)c(C)cc-3nc2c2cc3ccccc3cc12 |

System: Saccharomyces cerevisiae
Test: Antifungal activity against Saccharomyces cerevisiae W303-1B at 0.5*10^6 initial cell density after 48 hrs by broth microdilution assay
Type: functional
Method in brief: as §1

| SMILES | MIC [µM] |
| --- | --- |
| CC/N=c1/cc2oc3cc(NCCCC(=O)OCC)c4ccccc4c3nc-2cc1C | 30 (≈ 12.5 µg/mL) |
| CC/N=c1/cc2oc3cc(NCCCCl)c4ccccc4c3nc-2cc1C | 15 (≈ 5.7 µg/mL) |
